Results reported in ChEMBL document CHEMBL1133007, “Synthesis and in vitro evaluation of novel morpholinyl- and methylpiperazinylacyloxyalkyl prodrugs of 2-(6-methoxy-2-naphthyl)propionic acid (Naproxen) for topical drug delivery” (J Med Chem, 2000).
Converted amounts (≈) assume the structure as drawn.

Key:
[1] = Evaluated for the time by which 50% of total naproxen is formed in 80% human serum at a pH of 7.4; type: ADME; conditions: pH 7.4
Method in brief: (§1)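 Human serum diluted to 80% with 0.16 M phosphate buffer pH 7.4, 37 °C. Prodrug dissolved in buffer, then preheated serum added. Aliquots were quenched in ethanol and centrifuged, and the supernatant was analysed by HPLC for remaining prodrug and released naproxen. Pseudo-first-order t1/2 came from the slope of log remaining prodrug vs time. f50% is the time at which 50% of total naproxen formed. Mean of n = 2.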

[2] = Evaluated for the solubility in aqueous solution at pH 7.4; type: ADME
Method in brief: (§2)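 Excess compound was stirred in 0.16 M phosphate buffer at room temperature, 60 min at pH 5.0 or 30 min at pH 7.4, with pH held constant. The mixture was filtered (0.45 µm) and the filtrate quantified by reversed-phase HPLC.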

[3] = organism: Homo sapiens; assay: Evaluated for the Steady-state fluxes (Jss) for delivery of total Naproxen species through excised human skin in Vitro in Isotonic phosphate buffer (0.05 M) at pH 7.4; type: ADME
Method in brief: (§3)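 Excised postmortem human skin, epidermis heat-separated (60 °C water, 2 min), dried, frozen, then rehydrated and mounted in Franz-type diffusion cells (area 0.71 cm2). Donor was a saturated suspension in 0.05 M phosphate buffer at the stated pH. Receptor was isotonic 0.05 M phosphate pH 7.4, stirred at 37 °C and sampled at intervals. Total naproxen, intermediate and prodrug were measured by HPLC. Jss is the steady-state slope per area; mean ± SE, n = 3-12.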

[4] = Evaluated for the apparent partition coefficient between 1-octanol and phosphate buffer at pH 5.0.; type: physicochemical; conditions: 1-octanol/phosphate buffer
Method in brief: (§4)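 Shake-flask log Papp at room temperature. Compound in phosphate buffer (pH 5.0 or 7.4) was shaken with buffer-saturated 1-octanol for 30 min (pH 5.0) or 15 min (pH 7.4), and phases were separated by centrifugation. Buffer-phase concentration was measured by HPLC before and after partitioning.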

[5] = Evaluated for the solubility in aqueous solution at pH 5.0; type: ADME; method in brief: as §2
[6] = organism: Homo sapiens; assay: Evaluated for the Steady-state fluxes (Jss) for delivery of total Naproxen species through excised human skin in vitro in Isotonic phosphate buffer (0.05 M) at pH 5.0; type: ADME; method in brief: as §3
[7] = Evaluated for 50% hydrolysis rate in 80% human serum at a pH of 7.4; type: ADME; conditions: pH 7.4; method in brief: as §1
[8] = Evaluated for the apparent partition coefficient between 1-octanol and phosphate buffer at pH 7.4; type: physicochemical; conditions: 1-octanol/phosphate buffer; method in brief: as §4
[9] = Evaluated for 50% hydrolysis rate in phosphate buffer at 5.0 at 37 degrees C; type: ADME; conditions: pH 5
Method in brief: (§5)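 Chemical stability in phosphate buffer (0.16 M, ionic strength 0.5) at pH 7.4 or 5.0, in a 37 °C thermostatted water bath. Samples were taken at intervals and analysed by HPLC for remaining prodrug. Pseudo-first-order t1/2 was calculated from the slope of the linear part of log remaining prodrug vs time.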

[10] = Evaluated for 50% hydrolysis rate in phosphate buffer at pH 7.4 at 37 degrees C; type: ADME; method in brief: as §5
[11] = Evaluated for the hydrolysis rate in 80% human serum (mean; n=2) at a pH of 7.4; type: ADME; conditions: pH 7.4; method in brief: as §1
[12] = organism: Homo sapiens; assay: Evaluated for the Steady-state fluxes (Jss) for delivery of total Naproxen species through excised human skin in vitro in isotonic phosphate buffer (0.05 M) at pH 7.4; type: ADME; method in brief: as §3
[13] = organism: Homo sapiens; assay: Evaluated for the Steady-state fluxes (Jss) for delivery of total Naproxen species through excised human skin in vitro in isotonic phosphate buffer (0.05 M) at pH 5.0; type: ADME; method in brief: as §3
[14] = Evaluated for the hydrolysis rate in phosphate buffer at pH 7.4 at 37 degrees Centigrade; type: ADME; method in brief: as §5
[15] = Evaluated for the hydrolysis rate in phosphate buffer at 5.0 at 37 degrees Centigrade.; type: ADME; conditions: pH 5; method in brief: as §5
[16] = organism: Homo sapiens; assay: Evaluated for the Steady-state fluxes (Jss) for delivery of total Naproxen species through excised human skin in Vitro in Isotonic phosphate buffer (0.05 M) at pH 5.0; type: ADME; method in brief: as §3

Structure (SMILES) | 50% naproxen formed [1] | solubility [2] | Jss [3] | logD [4] | solubility [5] | Jss [6] | half-life [7] | logD [8] | half-life [9] | half-life [10] | half-life [11] | Jss [12] | Jss [13] | half-life [14] | half-life [15] | Jss [16]
COc1ccc2cc(C(C)C(=O)OCCCCOC(=O)CCCN3CCN(C)CC3)ccc2c1 (configuration not stated) | 3 min | 50 mM (≈ 23500 µg/mL) | 13.2 nM hr-1 cm**-2 | 1.41 | 61 mM (≈ 28700 µg/mL) | 1.2 nM hr-1 cm**-2 | 0.0167 h | 2.69 | 893 h | 48 h |  |  |  |  |  | 
COc1ccc2cc(C(C)C(=O)OCCOC(=O)CN3CCOCC3)ccc2c1 (configuration not stated) | 25 min | 0.07 mM (≈ 28.1 µg/mL) |  | 2.62 | 0.05 mM (≈ 20.1 µg/mL) |  | 0.333 h | 2.14 | 161 h | 33.6 h |  | 0.7 nM hr-1 cm**-2 | 0.6 nM hr-1 cm**-2 |  |  | 
COc1ccc2cc(C(C)C(=O)OCCOC(=O)CN3CCN(C)CC3)ccc2c1 (configuration not stated) | 22 min | 4.1 mM (≈ 1700 µg/mL) | 24.6 nM hr-1 cm**-2 | 0.43 | 5.3 mM (≈ 2200 µg/mL) |  | 0.433 h | 1.16 | 1600 h | 57.6 h |  |  |  |  |  | 2.2 nM hr-1 cm**-2

The remaining lines, values ahead:

50% naproxen formed [1] | solubility [2] | Jss [3] | logD [4] | solubility [5] | Jss [6] | half-life [7] | logD [8] | half-life [9] | half-life [10] | half-life [11] | Jss [12] | Jss [13] | half-life [14] | half-life [15] | Jss [16] | Structure (SMILES)
11 min |  |  |  |  |  | 0.217 h |  |  |  |  |  |  |  |  |  | COc1ccc2cc(C(C)C(=O)OCCCCOC(=O)CN3CCOCC3)ccc2c1 (configuration not stated)
5 min | 432 mM (≈ 197000 µg/mL) |  | 1.2 | 142 mM (≈ 64700 µg/mL) |  |  | 3.04 |  |  | 4 min | 7.7 nM hr-1 cm**-2 | 0.6 nM hr-1 cm**-2 | 16.8 h | 432 h |  | COc1ccc2cc(C(C)C(=O)OCCCCOC(=O)CCN3CCN(C)CC3)ccc2c1 (configuration not stated)
7 min | 8.8 mM (≈ 3890 µg/mL) | 7.2 nM hr-1 cm**-2 | 0.94 | 16.2 mM (≈ 7170 µg/mL) |  | 0.05 h | 1.3 | 1920 h | 182 h |  |  |  |  |  | 0.2 nM hr-1 cm**-2 | COc1ccc2cc(C(C)C(=O)OCCCCOC(=O)CN3CCN(C)CC3)ccc2c1 (configuration not stated)
